Measurements published in ChEMBL document CHEMBL4354845, “Discovery and Structure-Activity Relationships of Nociceptin Receptor Partial Agonists That Afford Symptom Ablation in Parkinson's Disease Models” (J Med Chem, 2020).
Active and inactive are the calls of the source. The rule behind the calls is not given here.

Legend:
[1] = Apparent permeability across basolateral to apical side in dog MDCK-MDR1 cells by HPLC-MS/MS analysis; assay type: ADME, cell-based, Canis lupus familiaris
Summary of the method: (§1)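 MDR1-MDCK monolayers, bidirectional permeability (A→B and B→A), compound quantified by HPLC/MS/MS and expressed as Papp (10^-6 cm/s). Efflux ratio B–A/A–B. High BBB permeability taken as Papp A–B >3.0 with efflux ratio <3; efflux ratio >3 counted as high efflux.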

[2] = Apparent permeability across basolateral to apical side in human Caco2 cells by HPLC-MS/MS analysis; assay type: ADME, cell-based; settings: Caco-2
Summary of the method: (§2)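 Caco-2 monolayers, two-way permeability (apical→basolateral and basolateral→apical), compound monitored by HPLC/MS/MS and reported as Papp (10^-6 cm/s). Papp >1.0x10^-6 cm/s with efflux ratio <3 classed as high permeability/no efflux.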

[3] = Apparent permeability across apical to basolateral side in human Caco2 cells by HPLC-MS/MS analysis; assay type: ADME, cell-based; settings: Caco-2; summary of the method: as §2
[4] = Stability in mouse liver microsomes assessed as half life at 1 uM incubated for 60 mins by LC-MS/MS analysis; assay type: ADME, Microsome
Summary of the method: (§3)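 Compound at 1 µM incubated at 37°C with liver microsomes in 100 mM potassium phosphate pH 7.4 and 5 mM MgCl2. Reaction started with 1 mM NADPH, sampled at 30, 45 and 60 min and quenched with acetonitrile/0.1% formic acid. Parent loss measured by LC-MS against t=0 with propranolol internal standard. Half-life from single-phase exponential fit, in duplicate.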

[5] = Apparent permeability across apical to basolateral side in dog MDCK-MDR1 cells by HPLC-MS/MS analysis; assay type: ADME, cell-based, Canis lupus familiaris; summary of the method: as §1
[6] = Tmax in Sprague-Dawley rat brain at 3 mg/kg, sc measured upto 8 hrs by LC-MS/MS analysis; assay type: ADME, organism-based
Summary of the method: (§4)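 Male Sprague-Dawley rats (250–300 g) given a single s.c. dose of 3 mg/kg (2 mL/kg) as a 1.5 mg/ml solution in 5% dimethylacetamide/95% of 30% SBECD. Plasma (K2-EDTA) and brain collected at 0.5, 1, 2, 4 and 8 h. Brain homogenised 1:4 w/v in water. Terfenadine internal standard, positive-ion ESI LC-MS/MS. Noncompartmental analysis, linear trapezoidal AUC to 8 h. Brain values are total.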

[7] = AUClast in Sprague-Dawley rat plasma at 3 mg/kg, sc measured upto 8 hrs by LC-MS/MS analysis; assay type: ADME, organism-based; parameters: dose 3 mg/kg, time < 8 hr, route subcutaneous; summary of the method: as §4
[8] = Half life in Sprague-Dawley rat brain at 3 mg/kg, sc measured upto 8 hrs by LC-MS/MS analysis; assay type: ADME, organism-based; summary of the method: as §4
Rattus norvegicus [9] = test: Anti-parkinson's disease activity in Sprague-Dawley rat model of L-DOPA-induced dyskinesia at 0.01 to 1 mg/kg, ip administered for 3 days; assay type: functional, organism-based
[10] = AUClast in Sprague-Dawley rat brain at 3 mg/kg, sc measured upto 8 hrs by LC-MS/MS analysis; assay type: ADME, organism-based; parameters: time < 8 hr, dose 3 mg/kg, route subcutaneous; summary of the method: as §4
Rattus norvegicus [11] = test: Anti-parkinson's disease activity in 6-OHDA-induced hemi-lesioned Sprague-Dawley rat model of Parkinson's disease assessed as reduction in immobility time at 0.01 to 1 mg/kg, ip administered for 3 days and measured after 20 mins of compound administration by bar test; assay type: functional, organism-based
Summary of the method: (§5)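 Rats received unilateral 6-OHDA (8 µg freebase) into the medial forebrain bundle and were enrolled if they made >7 ipsilateral turns/min after D-amphetamine 5 mg/kg i.p. They were trained to reproducible performance, then given acute i.p. doses or vehicle (saline + 5% Tween 80, 1% DMSO) with 3-day washouts. Contralateral paw scored at 20 and 90 min in bar and drag tests. Rotarod started at 5 rpm, rising 5 rpm/180 s, expressed as % of control. Analysis by two-way ANOVA with Bonferroni.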

[12] = Half life in Sprague-Dawley rat plasma at 3 mg/kg, sc measured upto 8 hrs by LC-MS/MS analysis; assay type: ADME, organism-based; summary of the method: as §4
[13] = Cmax in Sprague-Dawley rat brain at 3 mg/kg, sc measured upto 8 hrs by LC-MS/MS analysis; assay type: ADME, organism-based; parameters: dose 3 mg/kg, route subcutaneous; summary of the method: as §4
Rattus norvegicus [14] = test: Anti-parkinson's disease activity in 6-OHDA-induced hemi-lesioned Sprague-Dawley rat model of Parkinson's disease assessed as increase in stepping activity at 0.01 to 1 mg/kg, ip administered for 3 days and measured after 90 mins of compound administration by drag test; assay type: functional, organism-based; summary of the method: as §5
Rattus norvegicus [15] = test: Anti-parkinson's disease activity in 6-OHDA-induced hemi-lesioned Sprague-Dawley rat model of Parkinson's disease assessed as increase in time spent on rotarod at 0.01 to 1 mg/kg, ip administered for 3 days and measured after 20 mins of compound administration by rotarod test; assay type: functional, organism-based; summary of the method: as §5
Rattus norvegicus [16] = test: Anti-parkinson's disease activity in Sprague-Dawley rat model of L-DOPA-induced dyskinesia at 0.1 to 3 mg/kg, ip administered for 3 days; assay type: functional, organism-based
[17] = Cmax in Sprague-Dawley rat plasma at 3 mg/kg, sc measured upto 8 hrs by LC-MS/MS analysis; assay type: ADME, organism-based; parameters: dose 3 mg/kg, route subcutaneous; summary of the method: as §4
[18] = Tmax in Sprague-Dawley rat plasma at 3 mg/kg, sc measured upto 8 hrs by LC-MS/MS analysis; assay type: ADME, organism-based; summary of the method: as §4
[19] = Stability in rat liver microsomes assessed as half life at 1 uM incubated for 60 mins by LC-MS/MS analysis; assay type: ADME, Microsome; summary of the method: as §3
[20] = Stability in human liver microsomes assessed as half life at 1 uM incubated for 60 mins by LC-MS/MS analysis; assay type: ADME, Microsome; summary of the method: as §3
Rattus norvegicus [21] = test: Anti-parkinson's disease activity in 6-OHDA-induced hemi-lesioned Sprague-Dawley rat model of Parkinson's disease assessed as reduction in immobility time at 0.1 to 3 mg/kg, ip administered for 3 days and measured after 20 mins of compound administration by bar test; assay type: functional; parameters: scale not given: the % may be the effect or the level left; summary of the method: as §5
Rattus norvegicus [22] = test: Anti-parkinson's disease activity in 6-OHDA-induced hemi-lesioned Sprague-Dawley rat model of Parkinson's disease assessed as increase in stepping activity at 0.1 to 3 mg/kg, ip administered for 3 days and measured after 90 mins of compound administration by drag test; assay type: functional, organism-based; summary of the method: as §5
Rattus norvegicus [23] = test: Anti-parkinson's disease activity in 6-OHDA-induced hemi-lesioned Sprague-Dawley rat model of Parkinson's disease assessed as increase in time spent on rotarod at 0.1 to 3 mg/kg, ip administered for 3 days and measured after 20 mins of compound administration by rotarod test; assay type: functional; summary of the method: as §5

Compound	Papp B→A [1] [×10⁻⁶ cm/s]	Papp B→A [2] [×10⁻⁶ cm/s]	Papp A→B [3] [×10⁻⁶ cm/s]	half-life at 1 µM [4] [h]	Papp A→B [5] [×10⁻⁶ cm/s]	Tmax [6] [h]	AUC(0-t) at 8 h [7] [µM·h]	half-life [8] [h]	Activity (Rattus norvegicus [9])	AUC(0-t) at 8 h [10] [µM·h]	Activity (Rattus norvegicus [11])	half-life [12] [h]	Cmax [13] [nM]	Activity (Rattus norvegicus [14])	Activity (Rattus norvegicus [15])	Activity (Rattus norvegicus [16])	Cmax [17] [nM]	Tmax [18] [h]	half-life at 1 µM [19] [h]	half-life at 1 µM [20] [h]	other results
CC(C)[C@H]1CC[C@@H](N2CCC(n3cc(CCN)c4ccccc43)CC2)CC1.Cl.Cl	22.1	6.49	4.36	> 1	0.6																
CC(C)[C@H]1CC[C@@H](N2CCC(N3CCc4ccccc43)CC2)CC1	33.8	25	30	0.0467	26.8	0.5	1.25	2.71	inactive	6.7	Active	2.13	3070	Active	Active	inactive	456	0.5			
CC(C)[C@H]1CC[C@@H](N2CCC(n3cc(CN)c4ccccc43)CC2)CC1	14.4	4.92	4.64		0.34	4	1	10.8	inactive	6.13	Active	2.61	956	Active	Active	inactive	529	0.5	> 1	> 1	
CC(C)[C@H]1CC[C@@H](N2CCC(n3ccc4ccccc43)CC2)CC1	15.2	19.1	24		28.8	0.5	1.96	2.43	inactive	10.1		2.19	4170			inactive	626	1	0.0967	0.0883	Activity (Rattus norvegicus [21]): 25%; Activity (Rattus norvegicus [22]): Active; Activity (Rattus norvegicus [23]): 20%
